Each block holds one compound with its values, some of them ahead of it.
Columns and labels:
[1] = Ferric reducing antioxidant power; conditions: mean ± S.D. of three measurements
Summary of the method: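 FRAP reagent is acetate buffer (300 mM, pH 3.6), TPTZ (10 mM in 40 mM HCl) and FeCl3·6H2O (20 mM) at 10:1:1, prewarmed 10 min at 37 °C. The test extract reacts with the reagent for 30 min at 37 °C, and Fe(II)-TPTZ is read at 593 nm. Values come from a ferrous sulfate calibration curve, as FeSO4 equivalents per g extract. Ascorbic acid is the reference; three independent experiments, mean ± SD.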

[2] = DPPH radical scavenging assay
Summary of the method: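 The test extract (6.25–400 ug/mL) is mixed 1:1 with 0.06 mM DPPH in absolute ethanol and incubated 30 min in the dark. Absorbance is read at 517 nm and corrected with a DPPH-free sample background. BHT is the standard. % inhibition = (Acontrol − Asample)/Acontrol × 100. IC50 comes from dose-response curves; three independent experiments, mean ± SD.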

[3] = target: collagenase from Clostridium histolyticum; test: Collagenase enzyme inhibitory assay; type: biochemical; conditions: concentration range 15.63–1000 µg/mL
Summary of the method: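 Clostridium histolyticum collagenase (0.1 mg/mL) is preincubated with the test extract in tricine buffer (50 mM tricine, 10 mM CaCl2, 400 mM NaCl, pH 7.5) for 20 min at 37 °C. FALGPA substrate (1 mM solution) is added, and absorbance is read at 335 nm after 15 min. EGCG is the positive control. IC50 is taken from dose-response curves of % inhibition, with three independent experiments.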

[4] = target: porcine pancreatic elastase (Sus scrofa, UniProt P00772); test: Elastase enzyme inhibitory assay; type: biochemical; conditions: concentration range 15.63–1000 µg/mL
Sequence of porcine pancreatic elastase (P00772 27-266): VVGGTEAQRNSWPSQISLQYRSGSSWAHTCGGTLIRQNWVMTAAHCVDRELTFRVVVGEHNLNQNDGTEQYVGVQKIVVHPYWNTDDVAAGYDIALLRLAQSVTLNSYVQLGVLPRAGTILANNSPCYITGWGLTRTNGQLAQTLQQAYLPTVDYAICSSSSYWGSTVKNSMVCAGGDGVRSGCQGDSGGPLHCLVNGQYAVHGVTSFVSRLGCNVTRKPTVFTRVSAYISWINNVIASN
Summary of the method: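 Porcine pancreatic elastase and the test extract in Tris-HCl (100 mM, pH 8.0) are incubated 5 min at 37 °C. The reaction is started with succinyl-Ala-Ala-Ala-p-nitroanilide (4.4 mM solution in Tris-HCl), and absorbance is read at 410 nm. EGCG is the positive control and distilled water the negative control. IC50 is taken from dose-response curves of % inhibition, with three independent experiments.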

hyaluronidase = target: T1, hyaluronidase (Bos taurus, UniProt Q2YDK3); test: Hyaluronidase enzyme inhibitory assay; type: biochemical; conditions: concentration range 25–250 µg/mL
T1 sequence (Q2YDK3 36-553): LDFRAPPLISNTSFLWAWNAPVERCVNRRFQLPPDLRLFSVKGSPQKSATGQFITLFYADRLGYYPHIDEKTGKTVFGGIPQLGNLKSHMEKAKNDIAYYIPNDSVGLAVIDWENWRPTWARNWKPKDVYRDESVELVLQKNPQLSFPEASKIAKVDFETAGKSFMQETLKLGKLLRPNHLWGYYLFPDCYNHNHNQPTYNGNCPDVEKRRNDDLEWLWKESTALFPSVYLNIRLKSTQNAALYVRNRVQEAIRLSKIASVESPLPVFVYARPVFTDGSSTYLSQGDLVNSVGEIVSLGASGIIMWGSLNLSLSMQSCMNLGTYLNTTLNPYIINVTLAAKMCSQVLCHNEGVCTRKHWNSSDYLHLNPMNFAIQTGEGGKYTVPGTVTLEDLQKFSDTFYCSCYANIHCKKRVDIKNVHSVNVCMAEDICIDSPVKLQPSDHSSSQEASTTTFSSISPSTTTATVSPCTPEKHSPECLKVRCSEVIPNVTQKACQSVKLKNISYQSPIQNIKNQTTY
Summary of the method: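 The test extract in 10% DMSO is incubated with hyaluronidase 10 min at 37 °C, then with CaCl2 (12.5 mM solution) for 10 min. Sodium hyaluronate is added for 40 min at 37 °C. NaOH (0.9 M) and sodium borate (0.2 M) are added and heated 3 min at 100 °C. PDMAB (67 mM) is added for 10 min at 37 °C, and absorbance is read at 585 nm. Tannic acid is the reference; IC50 comes from dose-response curves, three independent experiments.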

Compound: O=C1O[C@H]([C@@H](O)CO)C(O)=C1O [Ascorbic acid]
FRAP [1]: 4794.7 ± 5.507 µM FeSO4/g extract

DPPH (IC50) ([2]; mean ± S.D. of three measurements): 20.721 ± 0.138 µg/mL
DPPH radical scavenging IC50 ([2]; unit as printed in the results text): 20.72 ± 0.138 µg/mL
Compound: Cc1cc(C(C)(C)C)c(O)c(C(C)(C)C)c1 [BHT, butylated hydroxytoluene]

Collagenase inhibition IC50 [3]: 33.662 ± 0.302 µg/mL
Elastase inhibition IC50 [4]: 33.334 ± 0.299 µg/mL
Compound: O=C(O[C@@H]1Cc2c(O)cc(O)cc2O[C@@H]1c1cc(O)c(O)c(O)c1)c1cc(O)c(O)c(O)c1 [EGCG, epigallocatechin gallate]

Hyaluronidase inhibition IC50 (hyaluronidase): 30.652 ± 0.626 µg/mL
Compound: tannic acid

Reference: article PMC11170203 (Saudi Pharmaceutical Journal : SPJ, 2024)
